Where a chain is given by its changes, count along the chain named.
How the values were obtained:
Conditions in all cases: stereoisomer not certain
[1] = system: T1, OR1N2
T1 sequence (whole entry): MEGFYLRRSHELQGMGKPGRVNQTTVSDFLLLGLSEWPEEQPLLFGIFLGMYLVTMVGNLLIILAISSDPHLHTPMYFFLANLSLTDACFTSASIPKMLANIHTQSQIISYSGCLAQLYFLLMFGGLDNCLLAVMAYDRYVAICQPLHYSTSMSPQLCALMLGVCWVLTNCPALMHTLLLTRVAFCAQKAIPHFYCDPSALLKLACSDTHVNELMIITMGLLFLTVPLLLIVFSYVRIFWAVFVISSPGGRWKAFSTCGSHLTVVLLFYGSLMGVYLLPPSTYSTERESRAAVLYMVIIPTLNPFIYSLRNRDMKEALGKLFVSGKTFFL
Method in brief: (§1)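 Each receptor–molecule pair is labelled responsive or non-responsive (inactive) according to whether the original authors judged the measured signal statistically different from baseline. The data were taken from the main text and supplementary material of published papers and checked for typos and inconsistencies. Assay methods differed by source, with transient luciferase assays in mammalian cell lines being common.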

[2] = target: T2, OR1Q1 (Homo sapiens) (UniProt Q15612)
T2 sequence (whole entry): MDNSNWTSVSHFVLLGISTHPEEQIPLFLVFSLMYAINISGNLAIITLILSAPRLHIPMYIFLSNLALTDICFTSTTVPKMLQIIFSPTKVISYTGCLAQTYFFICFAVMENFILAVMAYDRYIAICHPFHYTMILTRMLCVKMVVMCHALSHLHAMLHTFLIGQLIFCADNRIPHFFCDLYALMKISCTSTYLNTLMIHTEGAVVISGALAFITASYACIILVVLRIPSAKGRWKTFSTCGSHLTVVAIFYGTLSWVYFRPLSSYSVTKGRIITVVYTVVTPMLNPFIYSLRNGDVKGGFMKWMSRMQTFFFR
Method in brief: as §1

[3] = target: T3, OR1S1 (Homo sapiens) (UniProt Q8NH92)
T3 sequence (whole entry): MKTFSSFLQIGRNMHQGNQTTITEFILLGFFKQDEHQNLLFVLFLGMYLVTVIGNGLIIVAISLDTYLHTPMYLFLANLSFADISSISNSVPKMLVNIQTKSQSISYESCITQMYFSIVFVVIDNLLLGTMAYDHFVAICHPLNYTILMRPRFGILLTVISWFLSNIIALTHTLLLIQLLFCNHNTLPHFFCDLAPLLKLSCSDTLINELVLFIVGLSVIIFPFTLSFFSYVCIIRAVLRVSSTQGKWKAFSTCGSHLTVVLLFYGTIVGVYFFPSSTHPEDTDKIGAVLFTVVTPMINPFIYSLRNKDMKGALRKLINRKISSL
Method in brief: as §1

[4] = target: T4, OR1S2 (Homo sapiens) (UniProt Q8NGQ3)
T4 sequence (whole entry): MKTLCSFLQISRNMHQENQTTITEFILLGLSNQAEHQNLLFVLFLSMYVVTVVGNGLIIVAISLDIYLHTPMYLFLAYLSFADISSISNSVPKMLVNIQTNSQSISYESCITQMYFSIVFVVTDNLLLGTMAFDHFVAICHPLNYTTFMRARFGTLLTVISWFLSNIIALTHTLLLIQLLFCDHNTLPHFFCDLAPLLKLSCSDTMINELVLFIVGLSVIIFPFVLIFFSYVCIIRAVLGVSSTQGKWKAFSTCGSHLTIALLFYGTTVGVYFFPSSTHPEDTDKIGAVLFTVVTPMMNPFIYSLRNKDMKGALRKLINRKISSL
Method in brief: as §1

[5] = target: T5, OR2A1 (Homo sapiens) (UniProt Q8NGT9)
T5 sequence (whole entry): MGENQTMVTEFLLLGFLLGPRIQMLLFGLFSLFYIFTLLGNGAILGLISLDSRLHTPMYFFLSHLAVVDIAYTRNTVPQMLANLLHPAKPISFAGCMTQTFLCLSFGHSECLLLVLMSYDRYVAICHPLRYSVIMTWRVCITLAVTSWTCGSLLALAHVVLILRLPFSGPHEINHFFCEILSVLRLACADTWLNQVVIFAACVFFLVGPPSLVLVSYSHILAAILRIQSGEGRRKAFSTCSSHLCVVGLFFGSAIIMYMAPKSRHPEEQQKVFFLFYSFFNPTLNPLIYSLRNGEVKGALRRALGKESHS
Method in brief: as §1

[6] = system: T6, OR1Q1
T6 sequence (whole entry): T2 sequence (whole entry) with Q24R, I163M
Method in brief: as §1

[7] = system: T7, OR1S2 E17G
T7 sequence (whole entry): T4 sequence (whole entry) with E17G
Method in brief: as §1

[8] = system: T8, OR1S2 V225T G240R
T8 sequence (whole entry): T4 sequence (whole entry) with V225T, G240R
Method in brief: as §1

[9] = system: T9, OR2A1 S168C
T9 sequence (whole entry): T5 sequence (whole entry) with S168C
Method in brief: as §1

Measured: odorant receptor agonist call;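 further: active if original authors judged signal statistically different from baseline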

CCC(S)C(C)CO (stereo not drawn)
inactive: [1] | [2] | [3] | [4] | [5]

CCCCCC(S)C(C)CO (stereo not drawn)
inactive: [1] | [2] | [3] | [4] | [5]

CCCCCCCCCCCCCCCCCC(=O)OCC
inactive: [5]

CCC1OC(C)=C(O)C1=O (stereo not drawn)
inactive: all assays above

CCCCCCCCCCCC(=O)OCC
inactive: [5]

CC1=C(O)C(=O)OC1C (stereo not drawn)
inactive: all assays above

CC1=NC(C)C(C)S1 (stereo not drawn)
inactive: all assays above

Cc1cnc(C)c(C)n1
inactive: all assays above

CCCCCC(=O)C(C)C(C)=O (stereo not drawn)
inactive: [1] | [2] | [3] | [4] | [5]
